One data set can be described thus: Cytotoxicity assay. It counts as cell-based. The following applies: mouse, J774A.1 murine macrophage cells. The method, boiled down:
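J774A.1 macrophages were kept in DMEM with 10% FBS and 10 μg/mL gentamicin at 37 °C, 5% CO2. Cells from a 10^5 cells/ml stock got a range of compound concentrations plus AlamarBlue (10% of medium volume), with a medium-only negative control. Incubation was 24 h at 37 °C in 5% CO2, and CC50 was derived from the read-out.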

The test system of data set [1] is Naegleria fowleri ATCC® 30215™ trophozoites. Put plainly: In vitro activity assay. In kind it is cell-based. The following applies: for N. fowleri ATCC® 30215™ SI (CC50/IC50): selectivity index, CC50 J774A.1 / IC50 ATCC 30215. The method, boiled down:
(§1)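 Both strains were grown axenically at 37 °C in 2% Bactocasitone with 10% FBS, penicillin G and streptomycin. Trophozoites from a 2*10^5 cells/ml stock were seeded in duplicate with serial compound dilutions in the same medium, plus a medium-only negative control. AlamarBlue (10% of medium volume) was added for 48 h at 37 °C with slight agitation, read at 570 nm […] with a 630 nm reference. Inhibitory concentrations came from non-linear regression; experiments were done in triplicate and averaged.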

Data set [2] deals with Naegleria fowleri ATCC® 30808™ trophozoites. Put plainly: In vitro activity assay. It counts as cell-based. The following applies: for N. fowleri ATCC® 30808™ SI (CC50/IC50): selectivity index, CC50 J774A.1 / IC50 ATCC 30808. The method, boiled down: as §1
For data set [3] the following is noted: various species plasma; ref Tian et al., 2016; cited from earlier work.
For data set [4] the following is noted: ref Tian et al., 2016; cited from earlier work.

For `C[C@@H]1[C@H](O)[C@@H](C)/C=C/C=C/C=C/C=C/C=C/C=C/C=C/[C@H](O[C@@H]2O[C@H](C)[C@@H](O)[C@H](N)[C@@H]2O)C[C@@H]2O[C@](O)(C[C@@H](O)C[C@@H](O)[C@H](O)CC[C@@H](O)C[C@@H](O)CC(=O)O[C@H]1C)C[C@H](O)[C@H]2C(=O)O` [Amphotericin B], the half-maximal cytotoxic concentration (CC50) at 24 h in “Cytotoxicity assay” was no less than 200000 nM. For the same compound, the IC50 in data set [1] (Naegleria fowleri, ATCC30215, 48 h, read-out: N. fowleri ATCC® 30215™ IC50) is 166 ± 26 nM; in data set [2] (Naegleria fowleri, ATCC30808, 48 h, read-out: N. fowleri ATCC® 30808™ IC50), 121 ± 32 nM. Further, the “N. fowleri ATCC® 30215™ SI (CC50/IC50)” value in data set [1] was no less than 1204.819. Besides, in data set [2], the “N. fowleri ATCC® 30808™ SI (CC50/IC50)” value is on record as no less than 1652.893.

`CCCCC1OC(=O)c2cc(Br)ccc21` (stereo not drawn) [Br-NBP, 3-butyl-6-bromo-1(3H)-isobenzofuranone]: the “protein binding to plasma” value in data set [3] is on record as “different degree protein binding to various species plasma”. In addition, in data set [4], the half-life entry is recorded as “short half-life”, the pharmacokinetic profile result was “good dose-linear pharmacokinetic profile” and the tissue distribution entry was “wide tissue distribution”.

In “Cytotoxicity assay”, `CCCCCCCCCCCCCCCCOP(=O)([O-])OCC[N+](C)(C)C` [Miltefosine] showed a CC50 at 24 h of 128000 ± 8850 nM. The “N. fowleri ATCC® 30215™ SI (CC50/IC50)” value in data set [1] is 1.568. In data set [2], the “N. fowleri ATCC® 30808™ SI (CC50/IC50)” value amounted to 3.301.

The values above are taken from publication PMC8501684 (International Journal for Parasitology: Drugs and Drug …, 2021).
